In ChEMBL document CHEMBL2440012, “Design, synthesis and anticonvulsant properties of new N-Mannich bases derived from 3-phenylpyrrolidine-2,5-diones” (Bioorg Med Chem, 2013):
The source made the active and inactive calls. No cut-off for these calls is given here.

Key:
Mus musculus [1] = assay: Neurotoxicity in albino CF1 mouse assessed as minimum motor impairment at 300 mg/kg, ip measured after 4 hrs by rotorod test; format: toxicity, organism-based; set-up: dose 300 mg/kg, route intraperitoneal; settings: in vivo
In short: (§1)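 Male CF-1 mice given ip suspension in 0.5% methylcellulose/water at 30, 100 and 300 mg/kg; MES, scPTZ (pentylenetetrazole 85 mg/kg sc, CD97 dose for clonic seizures ≥5 s) and rotarod (inability to hold balance 1 min in each of three trials) assessed at 0.5 and 4 h; value is minimum dose active in half or more animals.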

Mus musculus [2] = assay: Neurotoxicity in albino CF1 mouse assessed as minimum motor impairment at 300 mg/kg, ip measured after 0.5 hr by rotorod test; format: toxicity, organism-based; set-up: dose 300 mg/kg, route intraperitoneal; settings: in vivo; in short: as §1
Mus musculus [3] = assay: Anticonvulsant activity in albino CF1 mouse assessed as protection against subcutaneous pentylenetetrazole-induced convulsion at 300 mg/kg, ip measured after 4 hrs; format: functional, organism-based; set-up: dose 300 mg/kg; in short: as §1
Mus musculus [4] = assay: Anticonvulsant activity in albino CF1 mouse assessed as protection against subcutaneous pentylenetetrazole-induced convulsion at 300 mg/kg, ip measured after 0.5 hrs; format: functional, organism-based; set-up: dose 300 mg/kg; in short: as §1
Mus musculus [5] = assay: Anticonvulsant activity in ip dosed albino CF1 mouse assessed as protection against maximal electroshock-induced seizures in half or more animals measured after 0.5 hr; format: functional; settings: read-out: MED; in short: as §1
Mus musculus [6] = assay: Anticonvulsant activity in ip dosed albino CF1 mouse assessed as protection against maximal electroshock-induced seizures in half or more animals measured after 4 hrs; format: functional; settings: read-out: MED; in short: as §1
Rattus norvegicus [7] = assay: Anticonvulsant activity in albino Sprague-Dawley rat assessed as protection against maximal electroshock-induced seizures at 30 mg/kg, po measured after 4 hrs; format: functional
In short: (§2)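 Male Sprague-Dawley rats, four per group, dosed p.o. at 30 mg/kg in 0.5% methylcellulose/water suspension; MES test at 0.25, 0.5, 1, 2 and 4 h, motor impairment examined in parallel; number of rats out of four protected.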

Rattus norvegicus [8] = assay: Anticonvulsant activity in albino Sprague-Dawley rat assessed as protection against maximal electroshock-induced seizures at 30 mg/kg, po measured after 2 hrs; format: functional; in short: as §2
Rattus norvegicus [9] = assay: Anticonvulsant activity in albino Sprague-Dawley rat assessed as protection against maximal electroshock-induced seizures at 30 mg/kg, po measured after 1 hr; format: functional; in short: as §2
Rattus norvegicus [10] = assay: Anticonvulsant activity in albino Sprague-Dawley rat assessed as protection against maximal electroshock-induced seizures at 30 mg/kg, po measured after 0.5 hr; format: functional; in short: as §2
Rattus norvegicus [11] = assay: Anticonvulsant activity in albino Sprague-Dawley rat assessed as protection against maximal electroshock-induced seizures at 30 mg/kg, po measured after 0.25 hr; format: functional; in short: as §2
Mus musculus [12] = assay: Neurotoxicity in ip dosed albino CF1 mouse assessed as minimum motor impairment in half or more animals measured after 0.5 hrs by rotorod test; format: toxicity, organism-based; settings: in vivo; in short: as §1
Mus musculus [13] = assay: Neurotoxicity in ip dosed albino CF1 mouse assessed as minimum motor impairment in half or more animals measured after 4 hrs by rotorod test; format: toxicity, organism-based; settings: in vivo; in short: as §1
Mus musculus [14] = assay: Anticonvulsant activity in albino CF1 mouse assessed as protection against maximal electroshock-induced seizures at 300 mg/kg, ip measured after 0.5 hr; format: functional, organism-based; set-up: dose 300 mg/kg; in short: as §1
Mus musculus [15] = assay: Anticonvulsant activity in albino CF1 mouse assessed as protection against maximal electroshock-induced seizures at 300 mg/kg, ip measured after 4 hrs; format: functional, organism-based; set-up: dose 300 mg/kg; in short: as §1
Rattus norvegicus [16] = assay: Neurotoxicity in po dosed albino Sprague-Dawley rat assessed as time to peak effect by rotorod test; format: toxicity, organism-based; settings: in vivo
Rattus norvegicus [17] = assay: Anticonvulsant activity against […] subcutaneous pentylenetetrazole-induced convulsion in po dosed albino Sprague-Dawley rat assessed as time to peak effect; format: functional
Rattus norvegicus [18] = assay: Anticonvulsant activity against maximal electroshock-induced seizures in po dosed albino Sprague-Dawley rat assessed as time to peak effect; format: functional
Rattus norvegicus [19] = assay: Anticonvulsant activity in po dosed albino Sprague-Dawley rat assessed as protection against subcutaneous pentylenetetrazole-induced convulsion; format: functional
Mus musculus [20] = assay: Anticonvulsant activity in albino CF1 mouse assessed as assessed as protection against 6 Hz psychomotor seizure at 100 mg/kg, ip after 4 hrs by minimal clonic seizure test; format: functional; settings: route intraperitoneal
In short: (§3)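 Male CF-1 mice, groups of four, dosed ip in 0.5% methylcellulose/water suspension, then challenged by 6-Hz corneal stimulation at 32 mA (0.2 ms pulses, 3 s, constant current) at 0.25, 0.5, 1, 2 or 4 h; count of mice out of four protected from stunned posture/clonic seizure.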

Mus musculus [21] = assay: Anticonvulsant activity in albino CF1 mouse assessed as assessed as protection against 6 Hz psychomotor seizure at 100 mg/kg, ip after 2 hrs by minimal clonic seizure test; format: functional; settings: route intraperitoneal; in short: as §3
Mus musculus [22] = assay: Anticonvulsant activity in albino CF1 mouse assessed as assessed as protection against 6 Hz psychomotor seizure at 100 mg/kg, ip after 1 hr by minimal clonic seizure test; format: functional; settings: route intraperitoneal; in short: as §3
Mus musculus [23] = assay: Anticonvulsant activity in albino CF1 mouse assessed as assessed as protection against 6 Hz psychomotor seizure at 100 mg/kg, ip after 0.25 hr by minimal clonic seizure test; format: functional; settings: route intraperitoneal; in short: as §3
Mus musculus [24] = assay: Anticonvulsant activity in albino CF1 mouse assessed as assessed as protection against 6 Hz psychomotor seizure at 100 mg/kg, ip after 0.5 hr by minimal clonic seizure test; format: functional; settings: route intraperitoneal; in short: as §3
[25] = Neurotoxicity in ip dosed albino CF1 mouse by rotorod test; format: toxicity, organism-based; settings: in vivo
Mus musculus [26] = assay: Neurotoxicity in ip dosed albino CF1 mouse assessed as time to peak effect by rotorod test; format: toxicity, organism-based; settings: in vivo
Mus musculus [27] = assay: Anticonvulsant activity against 6 Hz psychomotor seizure in ip dosed albino CF1 mouse assessed as time to peak effect by minimal clonic seizure test; format: functional

Structure (SMILES) | Activity (Mus musculus [1]) | Activity (Mus musculus [2]) | Activity (Mus musculus [3]) | Activity (Mus musculus [4]) | minimal effective dose (Mus musculus [5]) | minimal effective dose (Mus musculus [6]) | MED (Mus musculus [12]) | Activity (Mus musculus [14]) | further results
O=C1CC(c2ccc(Cl)cc2)C(=O)N1CN1CCOCC1 (racemic) | Non-toxic | Non-toxic | inactive | inactive | 100 mg/kg | 300 mg/kg |  |  | 
O=C1CC(c2cccc(Cl)c2)C(=O)N1CN1CCOCC1 (racemic) | Non-toxic |  | inactive | inactive | 100 mg/kg | 100 mg/kg | 300 mg/kg |  | Activity (Rattus norvegicus [7]): 50%; Activity (Rattus norvegicus [8]): 50%; Activity (Rattus norvegicus [9]): 50%; Activity (Rattus norvegicus [10]): 50%; Activity (Rattus norvegicus [11]): inactive
O=C1CC(c2cccc(Cl)c2)C(=O)N1CN1CCC(Cc2ccccc2)CC1 (racemic) | Non-toxic | Non-toxic | inactive | inactive | 300 mg/kg | 100 mg/kg |  |  | Activity (Rattus norvegicus [7]): inactive; Activity (Rattus norvegicus [8]): 50%; Activity (Rattus norvegicus [9]): 25%; Activity (Rattus norvegicus [10]): inactive; Activity (Rattus norvegicus [11]): 50%
O=C1CC(c2ccc(Cl)cc2)C(=O)N1CN1CCN(c2ccccc2Cl)CC1 (racemic) |  |  | inactive | inactive |  |  | 300 mg/kg | inactive | MED (Mus musculus [13]): 300 mg/kg; Activity (Mus musculus [15]): inactive
O=C1CC(c2ccc(Cl)cc2)C(=O)N1CN1CCN(c2cccc(Cl)c2)CC1 (racemic) |  |  | inactive | inactive |  | 100 mg/kg | 300 mg/kg | inactive | MED (Mus musculus [13]): 300 mg/kg
CCCC(CCC)C(=O)O [VALPROIC ACID] |  |  |  |  |  |  |  |  | Time (Rattus norvegicus [16]): 1 h; Time (Rattus norvegicus [17]): 1 h; Time (Rattus norvegicus [18]): 1 h; ED50 (Rattus norvegicus [19]): 646 mg/kg
O=C1CC(c2ccc(Cl)cc2)C(=O)N1CN1CCC(Cc2ccccc2)CC1 (racemic) | Non-toxic | Non-toxic | inactive | inactive |  | 100 mg/kg |  | inactive | Activity (Mus musculus [20]): 25%; Activity (Mus musculus [21]): 75%; Activity (Mus musculus [22]): 0%; Activity (Mus musculus [23]): 0%; Activity (Mus musculus [24]): 0%
CC[C@@H](C(N)=O)N1CCCC1=O |  |  |  |  |  |  |  |  | TD50 [25]: > 500 mg/kg; Time (Mus musculus [26]): 1 h; Time (Mus musculus [27]): 1 h
